For 96 molecules, cytotoxicity results are on record in ChEMBL document CHEMBL4513216, “Probing the Open Global Health Chemical Diversity Library for Multistage-Active Starting Points for Next-Generation Antimalarials” (ACS Infect Dis, 2020).

The series can be described thus: Toxicity liver stage against HepG2, at 10uM. Type of series: cell-based. Also noted: test concentration 10 uM, cell line HepG2-A16-CD81EGFP. Conditions: human, HepG2-A16-CD81EGFP cells; read-out: INHIBITION
An outline of the steps: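 Uninfected HepG2-A16-CD81EGFP cells, 3 × 10^3 per well, 1536-well, plated on prespotted compound at 10 μM final, parasite-free screening media added to match infected plates; puromycin 10 μM positive, DMSO 0.5% negative; run in parallel with 48 h PbLuc assay at 37 °C, 5% CO2; viability by CellTiter-Glo luminescence, normalized to controls.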
As for `O=C(NS(=O)(=O)c1ccc(C2CCCCC2)cc1)C1COCCO1` (stereo unspecified), the cytotoxicity at 10 µM is 7.02%. Turning to `Cc1ccc(-c2nc(C(=O)N3CCCCC3CNS(C)(=O)=O)cs2)cc1` (stereo unspecified), the cytotoxicity at 10 µM was -2.14%.

As to `COc1ncc(C2(O)CCN(Cc3cc(F)cc(F)c3)CC2)c(OC)n1`, the cytotoxicity at 10 µM stood at 0.331%. To `CCC(C)(C)CC(=O)NC(C)C(=O)Nc1ccc(-n2cncn2)cc1` (stereo unspecified) belongs 3.47%; to `Cc1ccc(-c2noc(CN3CCCC(Cn4cncn4)C3)n2)cc1` (stereo unspecified), -7.12%; to `CNC(=O)c1ccc2c(OC)n(C)nc2c1`, -2.43%. To `CCn1cc(C(=O)Nc2ccccc2C(=O)OC)cn1` belongs -7.25%; to `CC(C)(C)c1coc([C@@H]2COCCN2Cc2c[nH]c3ccccc23)n1`, -1.23%.

On to `Cn1cnnc1S(=O)(=O)Cc1cc(Cl)c2c(c1)OCCO2`, for which the cytotoxicity at 10 µM was -44.7%.

With `Oc1c(F)cc(CNc2cccc(-c3nnc[nH]3)c2)cc1F`, the cytotoxicity at 10 µM is -44.2%.

`Cc1cnc2c(S(=O)(=O)NCC3CC3)cccc2c1`: the cytotoxicity at 10 µM is -2.87%. In the case of `COc1ccc(CN2CCN(CC3CC3)[C@@H]3CS(=O)(=O)C[C@@H]32)cc1C` it was -1.95%; in that of `O=C(c1scc2c1OCCO2)N1CCN(Cc2cccc(F)c2)CC1`, 0.993%; in that of `Fc1cnc(N2CCC3(CC2)CN(Cc2ccccn2)CCO3)nc1`, 0.35%. In the case of `COc1cccc(CN(C(=O)NC2CC2)C2CCC(O)CC2)c1` (stereo unspecified) it was 6.8%; in that of `Cc1nn(C)c(N2CCOCC2)c1CNCC1CCS(=O)(=O)C1` (stereo unspecified), -2.09%. In the case of `Cc1ccc(-c2nc(C(=O)N(C)CC(=O)N3CCCC3)cs2)c(C)c1` it was -2.28%.

As for `Cc1nnc2ccc(OCCNS(=O)(=O)c3cccs3)nn12`, the cytotoxicity at 10 µM was -12.1%. Consider `O=c1ccc2c(n1CC1CC1)CCC(NCc1cccs1)C2` (stereo unspecified), for which the cytotoxicity at 10 µM was -111%. In the case of `CCCNC(=O)C1CCCN(Cc2csc(C(C)(C)C)n2)C1` (stereo unspecified) it was -3.14%. To `Cc1cccc(CN2CCC3(CCC(C(=O)N(C)C)O3)CC2)n1` (stereo unspecified) belongs 3.14%; to `COCCN(c1ccncc1)S(=O)(=O)c1cc(C)cc(F)c1`, 7.83%; to `COc1ccc(CNC(=O)N2CCOCC2C2CC2)cc1C` (stereo unspecified), 10.4%. Regarding `CC(C)OCCCNC(=O)CN(c1ccc(F)c(F)c1)S(C)(=O)=O`, the cytotoxicity at 10 µM amounted to 9.96%. In the case of `CCCn1c(C)c(CC(=O)NCCNC(C)=O)c2c1CC(C)(C)CC2=O` it was 6.2%; in that of `CCCn1c(C)c(CC(=O)NC(C)(C)CO)c2c1CC(C)(C)CC2=O`, -8.97%; in that of `CCCS(=O)(=O)N1C[C@@H]2C[C@H](C(=O)N3CCCC3)[C@H](C1)O2`, -6.28%.

For `CC(C)Oc1ccc(C(=O)Cn2cnnc2[S+](C)[O-])cc1` (stereo unspecified), the cytotoxicity at 10 µM was -4.68%. On to `C[C@@H]1CN(CCOCc2ccccc2)CC[C@@]1(O)C1CCC1`, for which the cytotoxicity at 10 µM was 1.4%. In the case of `Cc1nc(C)n(CC2CCCN(CCc3ccccn3)C2)n1` (stereo unspecified) it was -1.59%; in that of `CC[C@H](C)Nc1nccc(-c2cnc3sccn3c2=O)n1`, -8.72%; in that of `Cn1cc(N2CC3(CCN(S(C)(=O)=O)C3)CC2=O)cn1` (stereo unspecified), 9.04%. To `CNc1nc(CNC(=O)Nc2ccc(OC(C)C)cc2F)cs1` belongs 61.2%; to `CCN1CCCC(CN(C)c2nccc(-c3ccc(C)nc3C)n2)C1` (stereo unspecified), -13.5%.

For the molecule `CN(C)Cc1cc(-c2nccn2CCn2cccn2)ccc1O`, the cytotoxicity at 10 µM is -50.5%.

Turning to `CC(C)(C)c1n[nH]c(C2CN(Cc3nnc(C4CC4)o3)CCO2)n1` (stereo unspecified), the cytotoxicity at 10 µM is -6.55%. To `COc1cccc(COCC(=O)N2CCCCCC2)c1` belongs -3.48%; to `CN1CCCC(CNC(=O)N2CCN(Cc3ccon3)CC2)C1` (stereo unspecified), 15.5%; to `CCN1C[C@H]2CCN(C(=O)Cc3cccc(OC)c3)CC[C@H]2S1(=O)=O`, 9.86%. In the case of `Oc1cc(-c2cccs2)nc(C2CCCN(CC3=CCCOC3)C2)n1` (stereo unspecified), the cytotoxicity at 10 µM was -5.56%. To `O=C(Cn1ccc2ccccc21)N1CCC(Oc2ncccc2Br)CC1` belongs 4.51%; to `COCCN1CCC(NCc2c(F)cccc2F)C1` (stereo unspecified), -5.95%; to `c1coc(COCc2ncn3c2CN(Cc2cccs2)CCC3)c1`, -76.2%. On to `Cc1cc(C)n(C2CN(C(=O)c3cn4ccsc4n3)C2)n1`, for which the cytotoxicity at 10 µM amounted to 4.99%.

Consider `FC(F)(F)COCCN1CCOC(Cn2cccn2)C1` (stereo unspecified), for which the cytotoxicity at 10 µM was -6.1%. Consider `CN(Cc1ccncc1)c1cncc(Br)c1`, for which the cytotoxicity at 10 µM was determined as 2.71%. To `CN(CC(=O)NC1CC1)C(=O)c1csc(Br)c1` belongs -0.872%; to `CC(C)(C)OC(=O)N1CCCCC(NC(=O)CCc2cccnc2)C1` (stereo unspecified), 17.5%.

As for `c1cc(-c2nccn2CCc2nc3c(s2)CCC3)ccn1`, the cytotoxicity at 10 µM turned out to be 6.15%.

For `CC(C)c1cc(NC(=O)CN2CCc3c(nc(C(C)C)n3C)C2)on1`, the cytotoxicity at 10 µM is -12.3%. For the molecule `CCc1nnc(CN2CCC3(CCC(=O)N(C4CCCC4)C3)CC2)o1`, the cytotoxicity at 10 µM is -5.16%. In the case of `O=C(c1ccc2c(c1)[nH]c(=O)n2C1CCCC1)N1CC(O)C1` it was -53.5%; in that of `Cc1cnn(CC(=O)N2CCC3(CCC(=O)N(CCCO)C3)CC2)c1`, -9.44%; in that of `O=C(CCC1CCN(C2CSCCSC2)CC1)NCC1CCCO1` (stereo unspecified), 6.5%. Turning to `CC(NC(=O)N(C)Cc1ccsc1)c1nncn1C` (stereo unspecified), the cytotoxicity at 10 µM was -4.02%. Consider `CCC(CC)NC(=O)c1cccnc1N1CCCC1c1ccccn1` (stereo unspecified), for which the cytotoxicity at 10 µM was 10.3%.

On to `CC(C)OCCC1CCCCN1S(C)(=O)=O` (stereo unspecified), for which the cytotoxicity at 10 µM came out at 2.43%. In the case of `Cc1cc(NCC2CCCO2)cc(=O)n1C` (stereo unspecified) it was -8.19%; in that of `O=C(CN(CC(O)c1ccc(F)cc1)C1CC1)NCc1cccs1` (stereo unspecified), 0.0428%; in that of `CC(C)NC(=O)c1cc2c([nH]c1=O)CC(c1cccs1)CC2=O` (stereo unspecified), -3.01%.

Turning to `Cc1oc(C(=O)O)cc1S(=O)(=O)Nc1cc(Br)ccc1Cl`, the cytotoxicity at 10 µM amounted to 0.386%. `Cc1nc(O)cc(CCNc2nccc(CCC(F)(F)F)n2)n1`: the cytotoxicity at 10 µM was -149%. For the molecule `CC1CCC(NC(=O)CNC2(c3cccc(Br)c3)CCOCC2)CC1` (stereo unspecified), the cytotoxicity at 10 µM stood at 2.94%. In the case of `COc1cccc(C2CCCN2C(=O)c2ccc(=O)n(C)c2)c1` (stereo unspecified) it was -1.72%; in that of `CC(C)NC(=O)c1cc2c(s1)CCN2C(=O)CN(C)C`, 1.94%. In the case of `Cc1cnn(CCNCC(O)COc2c(C)ccc(C)c2C)c1` (stereo unspecified) it was -8.78%; in that of `Cc1cc(C)c2c(N3CCC(C(=O)N4CCOCC4)CC3)ncnc2n1`, -11.1%; in that of `CC(=O)Nc1cccc(CNC(=O)N(C)Cc2ccccc2)c1`, -2.11%. To `O=C(N1CCc2ccccc2CC1)C1(O)Cc2ccccc2C1` belongs 10.8%; to `Cc1cccnc1NC(=O)C1CCCN1Cc1ccccc1` (stereo unspecified), 10.2%; to `Cc1ccc(-c2ccccc2CC2CNCCNC2=O)c(C)c1` (stereo unspecified), -1.18%. Take `O=c1c2c(ncn1CCCO)nc1n2CCC1`: the cytotoxicity at 10 µM is -3.89%. To `Cc1nn(C)c(C)c1-c1cnc(C2CCCN(C)C2)cn1` (stereo unspecified) belongs -8.8%.

Turning to `CNC(=O)NC(=O)CN1CCc2c(Br)ccc(F)c2C1`, the cytotoxicity at 10 µM was -9.3%. To `CCC1CN(CC(=O)NCCN2CCCCC2)c2ccccc2S1` (stereo unspecified) belongs -10%; to `O=c1c2cccc(F)c2ncn1CCN1CCOCC1`, 2.53%; to `Cn1nc(C(=O)N2CCC(Oc3ccc(C#N)cn3)CC2)ccc1=O`, -3.33%. With `Cc1nc(CO[C@@H]2CN(Cc3nccs3)[C@@H]3COC[C@@H]32)cs1`, the cytotoxicity at 10 µM was -3.03%. To `CCCn1cc(CN2CCOCC2c2[nH]ncc2C)cn1` (stereo unspecified) belongs 0.325%.

As to `Cc1ccnn1CCNC(=O)c1cnc(N(C)C)nc1`, the cytotoxicity at 10 µM was 2.24%. Consider `CCc1noc(C)c1C(=O)N1C[C@H](NS(C)(=O)=O)[C@@H](C2CC2)C1`, for which the cytotoxicity at 10 µM was 1.23%.

Take `Nc1cc(C(=O)N2CCCC(C(=O)CCc3ccccc3)C2)ccn1` (stereo unspecified): the cytotoxicity at 10 µM is -6.97%. In the case of `Cc1oc(C(=O)O)cc1S(=O)(=O)Nc1cccc(-c2nccs2)c1` it was -1.01%. In the case of `c1ccc(NCCn2cc(C3CCCNC3)nn2)cc1` (stereo unspecified) it was 5.44%; in that of `O=C(NCC1(O)CCC1)c1c(O)cc(F)cc1F`, 6.22%; in that of `CCN(Cc1ccccc1O)CC1(C)Cc2c(N)nc(N)nc2O1` (stereo unspecified), 2.15%.

As to `Cc1csc(C(C)(C)NCC(=O)N(C)Cc2ccc(C)o2)n1`, the cytotoxicity at 10 µM is -1.12%. To `CS(=O)(=O)CCC(=O)NC(c1ccc(F)cc1)C(F)(F)F` (stereo unspecified) belongs -4.44%; to `Cc1ccc(C(=O)N2CCN3C[C@H](Oc4cccc(F)c4)C[C@H]3C2)cn1`, 11.2%. Regarding `CN1[C@@H](C(=O)NCC2CC2)C[C@@H]2CN(Cc3ccsc3)C[C@@H]21`, the cytotoxicity at 10 µM is -4.04%.

In the case of `Cn1ncc2cnn(CC(O)COc3cccc4[nH]ccc34)c2c1=O` (stereo unspecified), the cytotoxicity at 10 µM stood at 13.2%. In the case of `CN(C)C(=O)CN1C[C@H]2CCN(Cc3ccccc3)CC[C@H]2S1(=O)=O` it was 9.82%; in that of `CN(CCCNc1cc(N2CCCC2CO)ncn1)S(C)(=O)=O` (stereo unspecified), -10.2%.

On to `Cc1ccc(CN(C)CC2(O)CCCN(C)C2)o1` (stereo unspecified), for which the cytotoxicity at 10 µM is -8.08%.

Take `Cc1ccn(-c2cccc(C(=O)N3CCCC(n4ccnc4C)C3)c2)n1` (stereo unspecified): the cytotoxicity at 10 µM was -14.2%. To `CCn1nc(CC(C)C)cc1C(=O)N1C[C@H](O)[C@@H](N2CCCCC2)C1` belongs 20.7%.
